Test results reported in ChEMBL document CHEMBL5724801, “EUbOPEN Chemogenomics Library - Multiplex” (2024).
Where “and” joins values, the source holds several entries; their conditions need not be identical. Equal entries are not always repeated.

Tests used:
HEK-293T = test: Multiplex assay against HEK293T; assay type: toxicity, cell-based; settings: human
Summary of the method: (§1)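 Cells stained live at seeding with Hoechst33342, BioTracker Green Microtubule Cytoskeleton Dye, MitoTracker Red and Annexin V Alexa Fluor 680 were imaged on a CQ1 microscope at 37°C and 5% CO2 after compound addition. Their classification by CellPathfinder machine-learning gating ran from Hoechst high-intensity objects versus normal cells, to healthy, pyknosed or fragmented nuclei among normal cells, to mitotic or apoptotic among pyknosed cells. Tubulin, mitochondrial-mass and membrane-permeability phenotypes are per cents of healthy-nucleus cells.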

U2OS = test: Multiplex assay against U2OS; assay type: toxicity, cell-based; settings: human; summary of the method: as §1
[1] = 24 h, 10 µM, compound concentration 10 uM
[2] = 48 h, 1 µM, compound concentration 1 uM
[3] = 48 h, 10 µM, compound concentration 10 uM
[4] = 12 h, 1 µM, compound concentration 1 uM
[5] = 12 h, 10 µM, compound concentration 10 uM
[6] = 24 h, 1 µM, compound concentration 1 uM

SMILES: COc1ccc2[nH]c(I)c(CCNC(C)=O)c2c1 [IODOMELATONIN]
- Population Apoptotic (%) (HEK-293T; [1]): 32% and 40%
- Population Fragmented Nuclei (%) (HEK-293T; [1]): 11% and 5%
- Population Healthy Nuclei (%) (HEK-293T; [1]): 77% and 81%
- Population Hoechst High Intensity Objects (%) (HEK-293T; [1]): 5% and 9%
- Population Membrane Permeable-Phenotype (%) (HEK-293T; [1]): 1% and 0%
- Population Mitochondria Different-Phenotype (%) (HEK-293T; [1]): 31% and 48%
- Population Mitotic Cells (%) (HEK-293T; [1]): 67% and 59%
- Population Normal (%) (HEK-293T; [1]): 94% and 90%
- Population Pyknosed Nuclei (%) (HEK-293T; [1]): 10% and 12%
- Population Tubulin-Different-Phenotype (%) (HEK-293T; [1]): 25% and 21%
- Total Cell Count (HEK-293T; [1]): 568 and 360
- Population Apoptotic (%) (HEK-293T; [2]): 26% and 31%
- Population Fragmented Nuclei (%) (HEK-293T; [2]): 12%
- Population Healthy Nuclei (%) (HEK-293T; [2]): 79%
- Population Hoechst High Intensity Objects (%) (HEK-293T; [2]): 4% and 5%
- Population Membrane Permeable-Phenotype (%) (HEK-293T; [2]): 1%
- Population Mitochondria Different-Phenotype (%) (HEK-293T; [2]): 19% and 22%
- Population Mitotic Cells (%) (HEK-293T; [2]): 73% and 68%
- Population Normal (%) (HEK-293T; [2]): 95% and 94%
- Population Pyknosed Nuclei (%) (HEK-293T; [2]): 7% and 8%
- Population Tubulin-Different-Phenotype (%) (HEK-293T; [2]): 16% and 14%
- Total Cell Count (HEK-293T; [2]): 770 and 622
- Population Apoptotic (%) (HEK-293T; [3]): 23% and 25%
- Population Fragmented Nuclei (%) (HEK-293T; [3]): 16% and 15%
- Population Healthy Nuclei (%) (HEK-293T; [3]): 77% and 75%
- Population Hoechst High Intensity Objects (%) (HEK-293T; [3]): 1% and 2%
- Population Membrane Permeable-Phenotype (%) (HEK-293T; [3]): 1% and 0%
- Population Mitochondria Different-Phenotype (%) (HEK-293T; [3]): 16% and 24%
- Population Mitotic Cells (%) (HEK-293T; [3]): 76% and 74%
- Population Normal (%) (HEK-293T; [3]): 98% and 97%
- Population Pyknosed Nuclei (%) (HEK-293T; [3]): 5% and 9%
- Population Tubulin-Different-Phenotype (%) (HEK-293T; [3]): 11% and 16%
- Total Cell Count (HEK-293T; [3]): 860 and 613
- Population Apoptotic (%) (U2OS; [4]): 68% and 37%
- Population Fragmented Nuclei (%) (U2OS; [4]): 19% and 11%
- Population Healthy Nuclei (%) (U2OS; [4]): 74% and 83%
- Population Hoechst High Intensity Objects (%) (U2OS; [4]): 2% and 0%
- Population Membrane Permeable-Phenotype (%) (U2OS; [4]): 4% and 5%
- Population Mitochondria Different-Phenotype (%) (U2OS; [4]): 3% and 1%
- Population Mitotic Cells (%) (U2OS; [4]): 31% and 62%
- Population Normal (%) (U2OS; [4]): 97% and 99%
- Population Pyknosed Nuclei (%) (U2OS; [4]): 5%
- Population Tubulin-Different-Phenotype (%) (U2OS; [4]): 1% and 2%
- Total Cell Count (U2OS; [4]): 282 and 156
- Population Apoptotic (%) (U2OS; [5]): 77% and 80%
- Population Fragmented Nuclei (%) (U2OS; [5]): 25% and 41%
- Population Healthy Nuclei (%) (U2OS; [5]): 64% and 54%
- Population Hoechst High Intensity Objects (%) (U2OS; [5]): 3% and 0%
- Population Membrane Permeable-Phenotype (%) (U2OS; [5]): 2% and 10%
- Population Mitochondria Different-Phenotype (%) (U2OS; [5]): 1% and 6%
- Population Mitotic Cells (%) (U2OS; [5]): 22% and 20%
- Population Normal (%) (U2OS; [5]): 96% and 99%
- Population Pyknosed Nuclei (%) (U2OS; [5]): 9% and 3%
- Population Tubulin-Different-Phenotype (%) (U2OS; [5]): 1% and 2%
- Total Cell Count (U2OS; [5]): 231 and 134
- Population Apoptotic (%) (U2OS; [6]): 86% and 80%
- Population Fragmented Nuclei (%) (U2OS; [6]): 16% and 15%
- Population Healthy Nuclei (%) (U2OS; [6]): 75% and 78%
- Population Hoechst High Intensity Objects (%) (U2OS; [6]): 1%
- Population Membrane Permeable-Phenotype (%) (U2OS; [6]): 3% and 8%
- Population Mitochondria Different-Phenotype (%) (U2OS; [6]): 1% and 0%
- Population Mitotic Cells (%) (U2OS; [6]): 13% and 20%
- Population Normal (%) (U2OS; [6]): 98%
- Population Pyknosed Nuclei (%) (U2OS; [6]): 8% and 5%
- Population Tubulin-Different-Phenotype (%) (U2OS; [6]): 2%
- Total Cell Count (U2OS; [6]): 354 and 179
- Population Apoptotic (%) (U2OS; [1]): 95% and 88%
- Population Fragmented Nuclei (%) (U2OS; [1]): 25% and 34%
- Population Healthy Nuclei (%) (U2OS; [1]): 66% and 59%
- Population Hoechst High Intensity Objects (%) (U2OS; [1]): 1%
- Population Membrane Permeable-Phenotype (%) (U2OS; [1]): 4% and 7%
- Population Mitochondria Different-Phenotype (%) (U2OS; [1]): 1% and 5%
- Population Mitotic Cells (%) (U2OS; [1]): 4% and 11%
- Population Normal (%) (U2OS; [1]): 98%
- Population Pyknosed Nuclei (%) (U2OS; [1]): 8% and 5%
- Population Tubulin-Different-Phenotype (%) (U2OS; [1]): 1% and 2%
- Total Cell Count (U2OS; [1]): 273 and 153
- Population Apoptotic (%) (U2OS; [2]): 92% and 86%
- Population Fragmented Nuclei (%) (U2OS; [2]): 12% and 13%
- Population Healthy Nuclei (%) (U2OS; [2]): 79% and 81%
- Population Hoechst High Intensity Objects (%) (U2OS; [2]): 1%
- Population Membrane Permeable-Phenotype (%) (U2OS; [2]): 5% and 4%
- Population Mitochondria Different-Phenotype (%) (U2OS; [2]): 2%
- Population Mitotic Cells (%) (U2OS; [2]): 7% and 13%
- Population Normal (%) (U2OS; [2]): 98%
- Population Pyknosed Nuclei (%) (U2OS; [2]): 7% and 5%
- Population Tubulin-Different-Phenotype (%) (U2OS; [2]): 3%
- Total Cell Count (U2OS; [2]): 509 and 284
- Population Apoptotic (%) (U2OS; [3]): 97% and 100%
- Population Fragmented Nuclei (%) (U2OS; [3]): 21% and 29%
- Population Healthy Nuclei (%) (U2OS; [3]): 68% and 65%
- Population Hoechst High Intensity Objects (%) (U2OS; [3]): 2% and 0%
- Population Membrane Permeable-Phenotype (%) (U2OS; [3]): 5% and 7%
- Population Mitochondria Different-Phenotype (%) (U2OS; [3]): 0% and 5%
- Population Mitotic Cells (%) (U2OS; [3]): 2% and 0%
- Population Normal (%) (U2OS; [3]): 97% and 99%
- Population Pyknosed Nuclei (%) (U2OS; [3]): 9% and 5%
- Population Tubulin-Different-Phenotype (%) (U2OS; [3]): 2% and 4%
- Total Cell Count (U2OS; [3]): 373 and 209
